Columns and labels:
Prothrombin [1] = target: T1, Prothrombin (Homo sapiens, UniProt P00734); test: Inhibition of human thrombin
Summary of the method: (§1)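 Preincubated with compound 30 min, then Pefachrome TH at 50 μM final. p-Nitroanilide release followed at 405 nm for 5 min. IC50 from initial velocities; apparent Ki via Cheng-Prusoff, assuming competitive inhibition.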

Serine protease 1 = target: T2, Serine protease 1 (Bos taurus, UniProt P00760); test: Inhibitory activity against bovine pancreatic trypsin
T2 sequence (P00760 whole entry): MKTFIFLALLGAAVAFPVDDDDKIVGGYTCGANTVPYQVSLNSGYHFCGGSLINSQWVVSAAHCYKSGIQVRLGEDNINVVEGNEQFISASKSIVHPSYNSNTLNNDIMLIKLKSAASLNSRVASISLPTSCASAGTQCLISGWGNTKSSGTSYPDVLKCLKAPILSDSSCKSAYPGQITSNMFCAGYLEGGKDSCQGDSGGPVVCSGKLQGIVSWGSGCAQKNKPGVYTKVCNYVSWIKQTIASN
Summary of the method: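 Bovine trypsin at 1 nM final, with buffer 0.05 M Tris, 0.15 M NaCl, 0.1% PEG-8000, 0.02 M CaCl2, pH 7.5, room temperature. 30 min compound preincubation, then S-2765 at 250 μM final. 405 nm read continuously for 5 min. IC50 from initial rates; apparent Ki by Cheng-Prusoff, assuming competitive kinetics.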

Coagulation factor X = Coagulation factor X (Homo sapiens, UniProt P00742); test: Compound was evaluated for the inhibition of human Coagulation factor Xa
Coagulation factor X, sequence (P00742 41-179 limits assumed): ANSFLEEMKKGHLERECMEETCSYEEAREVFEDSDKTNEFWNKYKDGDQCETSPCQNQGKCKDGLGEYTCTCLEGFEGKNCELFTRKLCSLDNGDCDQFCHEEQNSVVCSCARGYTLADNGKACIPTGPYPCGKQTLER
Coagulation factor X, sequence (P00742 235-488 limits assumed): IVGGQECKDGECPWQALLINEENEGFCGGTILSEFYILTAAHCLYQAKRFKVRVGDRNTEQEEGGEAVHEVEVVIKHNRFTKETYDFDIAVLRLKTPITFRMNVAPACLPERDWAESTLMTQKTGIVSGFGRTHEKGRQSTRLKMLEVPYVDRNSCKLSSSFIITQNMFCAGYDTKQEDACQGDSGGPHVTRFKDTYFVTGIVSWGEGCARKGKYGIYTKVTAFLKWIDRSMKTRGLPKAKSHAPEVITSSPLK

[2] = target: T3, Vitamin K-dependent protein C (Homo sapiens, UniProt P04070); test: Compound was evaluated for the inhibition of activated protein C (aPC)
T3 sequence (P04070 43-197 limits assumed): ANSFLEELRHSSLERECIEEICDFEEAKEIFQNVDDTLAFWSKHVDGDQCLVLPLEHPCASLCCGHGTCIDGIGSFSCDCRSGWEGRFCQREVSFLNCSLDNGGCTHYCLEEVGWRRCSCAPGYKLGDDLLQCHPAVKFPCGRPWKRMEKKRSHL
T3 sequence (P04070 212-461 limits assumed): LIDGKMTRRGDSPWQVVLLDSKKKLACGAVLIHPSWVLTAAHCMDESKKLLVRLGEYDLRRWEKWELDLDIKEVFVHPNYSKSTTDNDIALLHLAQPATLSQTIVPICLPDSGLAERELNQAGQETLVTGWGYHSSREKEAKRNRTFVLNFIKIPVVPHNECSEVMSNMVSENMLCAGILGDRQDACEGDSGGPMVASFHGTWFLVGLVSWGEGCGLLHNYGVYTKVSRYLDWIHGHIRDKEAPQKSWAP
Summary of the method: (§2)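 Human aPC, final enzyme 1 nM, in 0.05 M Tris, 0.15 M NaCl, 0.1% PEG-8000, 0.02 M CaCl2, pH 7.5. Compound preincubated with enzyme 30 min at room temperature. S-2366 at 500 μM final started the reaction. p-Nitroanilide release read continuously at 405 nm for 5 min, under 10% substrate consumed. IC50 from initial velocities; apparent Ki by Cheng-Prusoff, competitive mechanism assumed.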

Plasminogen = Plasminogen (Homo sapiens, UniProt P00747); test: Compound was evaluated for the inhibition of plasmin
Plasminogen, sequence (P00747 97-580 limits assumed): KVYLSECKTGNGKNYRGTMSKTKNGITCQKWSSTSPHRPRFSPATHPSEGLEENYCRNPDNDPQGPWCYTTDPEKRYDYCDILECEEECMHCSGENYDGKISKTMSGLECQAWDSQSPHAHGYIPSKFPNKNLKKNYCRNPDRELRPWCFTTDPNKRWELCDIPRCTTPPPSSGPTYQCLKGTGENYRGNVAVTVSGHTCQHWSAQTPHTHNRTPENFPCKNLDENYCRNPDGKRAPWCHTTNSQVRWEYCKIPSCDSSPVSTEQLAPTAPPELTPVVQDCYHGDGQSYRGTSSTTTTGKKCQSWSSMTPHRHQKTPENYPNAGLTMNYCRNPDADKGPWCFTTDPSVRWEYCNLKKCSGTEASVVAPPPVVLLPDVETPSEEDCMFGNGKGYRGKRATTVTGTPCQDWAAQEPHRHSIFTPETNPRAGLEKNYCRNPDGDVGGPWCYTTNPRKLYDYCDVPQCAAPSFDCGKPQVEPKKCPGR
Plasminogen, sequence (P00747 581-810 limits assumed): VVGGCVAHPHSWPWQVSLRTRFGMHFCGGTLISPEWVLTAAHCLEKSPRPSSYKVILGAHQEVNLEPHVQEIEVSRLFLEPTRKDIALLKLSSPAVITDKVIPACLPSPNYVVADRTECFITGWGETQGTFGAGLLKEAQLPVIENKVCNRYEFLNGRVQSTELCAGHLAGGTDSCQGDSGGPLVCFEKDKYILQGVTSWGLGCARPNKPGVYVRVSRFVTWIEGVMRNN
Summary of the method: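 Compound preincubated 30 min, then S-2366 at 300 μM final. Continuous 405 nm read over 5 min. Initial velocities gave IC50; apparent Ki from Cheng-Prusoff, assuming competitive mechanism.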

[3] = target: Tissue-type plasminogen activator (Homo sapiens, UniProt P00750); test: Compound was evaluated for the inhibition of Tissue type plasminogen activator (tissue plasminogen activator)
Tissue-type plasminogen activator, sequence (P00750 whole entry): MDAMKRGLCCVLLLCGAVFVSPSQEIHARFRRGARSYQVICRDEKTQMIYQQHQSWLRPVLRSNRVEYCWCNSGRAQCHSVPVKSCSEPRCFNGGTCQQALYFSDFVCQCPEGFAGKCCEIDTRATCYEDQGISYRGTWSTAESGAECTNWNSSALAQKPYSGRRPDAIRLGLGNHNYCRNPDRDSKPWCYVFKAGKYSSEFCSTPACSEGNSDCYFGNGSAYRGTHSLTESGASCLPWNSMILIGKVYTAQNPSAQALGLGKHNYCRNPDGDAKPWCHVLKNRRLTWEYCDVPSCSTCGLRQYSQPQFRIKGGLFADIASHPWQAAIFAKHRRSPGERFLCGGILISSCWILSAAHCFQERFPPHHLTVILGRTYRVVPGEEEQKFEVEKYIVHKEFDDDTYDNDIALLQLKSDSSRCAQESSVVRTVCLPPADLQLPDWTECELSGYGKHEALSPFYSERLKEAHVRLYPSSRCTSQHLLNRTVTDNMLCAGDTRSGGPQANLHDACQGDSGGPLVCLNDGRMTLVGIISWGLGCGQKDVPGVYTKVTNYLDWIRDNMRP
Summary of the method: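 tPA, final enzyme 1 nM, in 0.05 M Tris, 0.15 M NaCl, 0.1% (w/v) BSA, pH 7.5. Preincubated 30 min with compound at room temperature, then Pefachrome-tPA at 500 μM final added. Release of p-nitroanilide monitored at 405 nm for 5 min. IC50 taken from initial rates; apparent Ki via Cheng-Prusoff, assuming competitive inhibition.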

Prothrombin [4] = target: T1, Prothrombin; test: Compound was evaluated for the inhibition of thrombin.; summary of the method: as §1
[5] = target: T3, Vitamin K-dependent protein C; test: Compound was evaluated for the inhibition of Activated protein C (aPC); summary of the method: as §2

Row | Structure (SMILES) | Ki (Prothrombin [1]) [nM] | Ki (Serine protease 1) [nM] | Ki (Coagulation factor X) [nM] | Ki [2] [nM] | Ki (Plasminogen) [nM] | Ki [3] [nM] | Ki (Prothrombin [4]) [nM] | Ki [5] [nM]
1 | COc1ccc2ccc(S(=O)(=O)N(Cc3cccs3)[C@H]3CCN(Cc4cccc(C(=N)N)c4)C3=O)cc2c1 | 970 | 1940 | 34 | – | – | – | – | –
2 | N=C(N)c1cccc(CNC(=O)CNS(=O)(=O)c2ccc3ccccc3c2)c1 | 630 | 80 | 340 | – | – | – | – | –
3 | COc1ccc2ccc(S(=O)(=O)N(Cc3ccccn3)[C@H]3CCN(Cc4cccc(C(=N)N)c4)C3=O)cc2c1 | 1160 | 1940 | 31 | – | – | – | – | –
4 | N=C(N)c1cccc(CN2CC[C@H](NS(=O)(=O)c3ccc4ccc(O)cc4c3)C2=O)c1 | > 4000 | > 2900 | 500 | – | – | – | – | –
5 | COc1ccc2ccc(S(=O)(=O)N[C@H]3CCN(Cc4csc(C(=N)N)c4)C3=O)cc2c1 | 1300 | 500 | 11 | – | – | – | – | –
6 | CCc1ccc2ccc(S(=O)(=O)N[C@H]3CCN(Cc4cccc(C(=N)N)c4)C3=O)cc2c1 | 1600 | 1600 | 370 | – | – | – | – | –
7 | N=C(N)c1cccc(CN2CCC[C@H](NS(=O)(=O)c3ccc4ccccc4c3)C2=O)c1 | > 4000 | > 2900 | 1300 | – | – | – | – | –
8 | N=C(N)c1cccc(Cn2cc(CCc3ccc4ccccc4c3)c3ccccc32)c1 | > 4000 | 2900 | 900 | – | – | – | – | –
9 | N=C(N)c1cccc(CN2CC[C@H](NS(=O)(=O)c3ccc(Oc4ccccc4)cc3)C2=O)c1 | > 4000 | > 2900 | 380 | – | – | – | – | –
10 | COc1ccc2ccc(S(=O)(=O)N(Cc3ccsc3)[C@H]3CCN(Cc4cccc(C(=N)N)c4)C3=O)cc2c1 | 360 | 1080 | 19 | – | – | – | – | –
11 | COc1cccc(-c2ccc(S(=O)(=O)N[C@H]3CCN(Cc4cccc(C(=N)N)c4)C3=O)cc2)c1 | 2500 | > 2900 | 100 | – | – | – | – | –
12 | COc1ccc2ccc(S(=O)(=O)N(Cc3cc[nH]n3)[C@H]3CCN(Cc4cccc(C(=N)N)c4)C3=O)cc2c1 | 1080 | 1390 | 21 | – | – | – | – | –
13 | Cc1cccc(-c2ccc(S(=O)(=O)N[C@H]3CCN(Cc4cccc(C(=N)N)c4)C3=O)cc2)c1 | > 4000 | > 2900 | 120 | – | – | – | – | –
14 | N=C(N)c1cccc(CN2C[C@@H](NS(=O)(=O)c3ccc4ccccc4c3)CC2=O)c1 | > 4000 | > 2900 | 9800 | – | – | – | – | –
15 | COc1ccc2ccc(S(=O)(=O)N[C@H]3CCN(Cc4coc(C(=N)N)c4)C3=O)cc2c1 | > 4000 | > 2900 | 180 | – | – | – | – | –
16 | N=C(N)c1cccc(CN2C[C@H](NS(=O)(=O)c3ccc4ccccc4c3)C2=O)c1 | > 4000 | > 2900 | 9900 | – | – | – | – | –
17 | N=C(N)c1cccc(CN2CCCC[C@H](NS(=O)(=O)c3ccc4ccccc4c3)C2=O)c1 | > 4000 | > 2900 | 7000 | – | – | – | – | –
18 | COc1ccc2ccc(S(=O)(=O)N(CC(=O)O)[C@H]3CCN(Cc4cccc(C(=N)N)c4)C3=O)cc2c1 | > 4000 | > 2900 | 120 | – | – | – | – | –
19 | CCN([C@H]1CCN(Cc2cccc(C(=N)N)c2)C1=O)S(=O)(=O)c1ccc2ccc(OC)cc2c1 | 880 | 1400 | 43 | – | – | – | – | –
20 | COc1ccc2ccc(S(=O)(=O)N(CCC(N)=O)[C@H]3CCN(Cc4cccc(C(=N)N)c4)C3=O)cc2c1 | 1500 | 2000 | 56 | – | – | – | – | –
21 | N=C(N)c1cccc(CN2CC[C@H](NS(=O)(=O)c3ccc4ccccc4c3)C2)c1 | > 4000 | > 2900 | > 10000 | – | – | – | – | –

Row | Structure (SMILES) | Ki (Prothrombin [1]) [nM] | Ki (Serine protease 1) [nM] | Ki (Coagulation factor X) [nM] | Ki [2] [nM] | Ki (Plasminogen) [nM] | Ki [3] [nM] | Ki (Prothrombin [4]) [nM] | Ki [5] [nM]
22 | N=C(N)c1cccc(CN2CC[C@H](NS(=O)(=O)c3ccc(Cc4ccccc4)cc3)C2=O)c1 | > 4000 | > 2900 | 1100 | – | – | – | – | –
23 | COc1ccc2ccc(S(=O)(=O)N[C@H]3CCN(Cc4cccc(C(=N)N)c4)C3=O)cc2c1 | – | – | – | 1200 | 4700 | > 10000 | – | –
24 | N=C(N)c1cccc(CN2CC[C@H](NS(=O)(=O)c3cccc4ccccc34)C2=O)c1 | > 4000 | > 2900 | 750 | – | – | – | – | –
25 | N=C(N)c1cccc(CN2CC[C@H](NS(=O)(=O)c3ccc4cc(Cl)ccc4c3)C2=O)c1 | 1500 | > 2900 | 70 | – | – | – | – | –
26 | CNc1ccc2ccc(S(=O)(=O)N[C@H]3CCN(Cc4cccc(C(=N)N)c4)C3=O)cc2c1 | > 4000 | 1500 | 250 | – | – | – | – | –
27 | COc1ccc2ccc(S(=O)(=O)N[C@H]3CCN(Cc4cc(C(=N)N)cs4)C3=O)cc2c1 | 2400 | 940 | 83 | – | – | – | – | –
28 | COc1ccc2ccc(S(=O)(=O)N(C)[C@H]3CCN(Cc4csc(C(=N)N)c4)C3=O)cc2c1 | – | 530 | – | 2400 | 4400 | 8600 | 1000 | –
29 | N=C(N)c1cccc(CN2CC[C@H](NS(=O)(=O)c3ccc4ccc(Cl)cc4c3)C2=O)c1 | 1200 | 2000 | 78 | – | – | – | – | –
30 | COc1ccccc1-c1ccc(S(=O)(=O)N[C@H]2CCN(Cc3cccc(C(=N)N)c3)C2=O)cc1 | > 4000 | > 2900 | 190 | – | – | – | – | –
31 | Cc1ccc2ccc(S(=O)(=O)N[C@H]3CCN(Cc4cccc(C(=N)N)c4)C3=O)cc2c1 | 1340 | 1100 | 100 | – | – | – | – | –
32 | COc1ccc2ccc(S(=O)(=O)N[C@H]3CCN(Cc4ccnc(C(=N)N)c4)C3=O)cc2c1 | 2040 | 2840 | 110 | – | – | – | – | –
33 | COc1ccc2ccc(S(=O)(=O)N[C@H]3CCN(Cc4ccc(C(=N)N)cc4)C3=O)cc2c1 | > 4000 | 2300 | 970 | – | – | – | – | –
34 | N=C(N)c1cccc(CN2CC[C@H](NS(=O)(=O)c3cccc(-c4ccccc4)c3)C2=O)c1 | > 4000 | > 2900 | 440 | – | – | – | – | –
35 | COc1ccc2ccc(S(=O)(=O)N(Cc3ccccc3)[C@H]3CCN(Cc4cccc(C(=N)N)c4)C3=O)cc2c1 | 440 | 1800 | 41 | – | – | – | – | –
36 | CCOc1ccc2ccc(S(=O)(=O)N[C@H]3CCN(Cc4cccc(C(=N)N)c4)C3=O)cc2c1 | 1900 | > 2900 | 280 | – | – | – | – | –
37 | COc1ccc2ccc(S(=O)(=O)N(CC(N)=O)[C@H]3CCN(Cc4cccc(C(=N)N)c4)C3=O)cc2c1 | 1440 | 1000 | 25 | – | – | – | – | –
38 | COc1ccc2cc(S(=O)(=O)N[C@H]3CCN(Cc4cccc(C(=N)N)c4)C3=O)ccc2c1 | 900 | > 2900 | 1000 | – | – | – | – | –
39 | COc1ccc2ccc(S(=O)(=O)N[C@H]3CCN(Cc4ccc(C(=N)N)s4)C3=O)cc2c1 | – | – | 220 | – | – | – | – | –
40 | COc1ccc2ccc(S(=O)(=O)N[C@H]3CCN(Cc4ccc(C(=N)N)o4)C3=O)cc2c1 | > 4000 | > 2900 | 570 | – | – | – | – | –
41 | N=C(N)c1cccc(CN2CC[C@H](NS(=O)(=O)c3ccc4ccc(N)cc4c3)C2=O)c1 | 2600 | 1300 | 120 | – | – | – | – | –
42 | N=C(N)c1cccc(CN2CC[C@H](NS(=O)(=O)c3ccc4ccccc4c3)C2=O)c1 | > 4000 | 2900 | – | – | 4700 | > 10000 | – | 7000
